Compound activity from PubChem.
A selection: hits, their analogues and other compounds. The true share with any hit is near 5.8%.
FAK blocker: FAK kinase inhibitors, primary screen, biochemical; Focal adhesion kinase 1 (Homo sapiens), Q05397; hit rate 0.84% among 97,000; inhibition, %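 (tested at 7 µM)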; biochemical FAK kinase activity assay; in the data active = inhibition above about 19%;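 also: 0% = DMSO and 100% = reference compound high control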
PLK1 kinase inh: human PLK1 kinase inhibitors, primary screen, biochemical, TR-FRET. recombinant PLK1 kinase, TR-FRET peptide phosphorylation. inhibition, % at 10 µM. hit rate 0.53% among 97,000. AID 619, 2007;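 active = inhibition of 50% or more in the single-concentration screen; inactive = inhibition below 50%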;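 also: 0% = DMSO max control and 100% = H-89 dihydrochloride min control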
Cav32 inh: Cav3.2 calcium influx blockers – cell-based, Fluo-4 calcium fluorescence, FDSS, MLSMR library, primary screen; Voltage-dependent T-type calcium channel subunit alpha-1H (Homo sapiens), O95180; Cav3.2-expressing cells; active compounds read low; B-score at 10 µM; hit rate 4% among 100,000;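 active = single-dose well whose peak fluorescence ratio is a statistical outlier from its plate by either plate-standardised score or position-corrected B-score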
Pyk2 oligo antag: antagonists of Pyk2 self-association, primary screen, Q293 cells, FERM NanoBiT luminescence, HTS | hit rate 0.83% among 99,000 | active compounds read low | Protein-tyrosine kinase 2-beta (Homo sapiens), Q14289 | z-score (the deposit names both 25 µM and 10 µM);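 active = Z-score of -3 or lower, scaled per plate to the spread of control and sample wells; inactive = z-score above -3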;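 also: negative z-score means lost luminescence so less FERM oligomerization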
Rev-RRE block: HIV-1 Rev-RRE binding inhibitors, primary screen, biochemical, FRET, protein-RNA interaction | Rev peptide-RRE RNA binding | inhibition, % at 8 µM | hit rate 0.79% among 97,000 | AID 704, 2007;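 active = inhibition above the screen-wide mean plus 3 SD, cut at about 35% in these data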;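 also: 0% = median DMSO wells and 100% = median Neomycin B control wells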
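Material: labelled RRE RNA duplex and labelled Rev peptide / Buffer or medium: HEPES pH 7.5 salt buffer with EDTA / Compound dosing: single point, 8 µM final nominal compound concentration / Benchmarks: DMSO low control, neomycin B high control / Timing: 5 min preincubation and 15 min binding, 25 °C / Technique: FRET fluorescence readout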
PLK1 PBD inh: Plk1 polo box domain binding inhibitors, primary screen, biochemical, fluorescence polarization; Serine/threonine-protein kinase PLK1 (Homo sapiens), P53350; Plk1 PBD phosphopeptide binding; inhibition, %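 (tested at about 20 µM)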; hit rate 0.13% among 97,000; AID 693, 2007; in the data active = inhibition above about 34%, passing the limit was not always enough
An asterisk follows results filed as active; · = not tested or not shown.

SMILES | FAK blocker | PLK1 kinase inh | Cav32 inh | Pyk2 oligo antag | Rev-RRE block | PLK1 PBD inh
COC(=O)c1ccc(CN(c2ccc(C)cc2)S(=O)(=O)c2ccc3c(c2)OCCO3)o1 | 3 | 0 | 0.36 | -3.3* | 16 | 2
O=C(c1ccccc1C(=O)N1CCN(c2ccc(F)cc2)CC1)N1CCN(c2ccc(F)cc2)CC1 | 2 | -5 | -4.1* | 0.65 | 15 | -14
c1ccc(CSc2nnc(-c3ccco3)n2Cc2ccco2)cc1 | 4 | -3 | -2.3 | -0.02 | 5 | -18
CCOC(=O)N1CCC(N2C(=O)c3ccccc3C2Nc2ccccc2C)CC1 (stereo unspecified) | 4 | -3 | -0.23 | · | 8 | -11
Cc1cc(Cl)cc(Br)c1OCCCN1C(=O)NC(C)(C)C1=O | 1 | -12 | -1.8 | -1.1 | 9 | -10
O=C1c2ccccc2C(=O)N1CC1c2ccccc2CCN1C(=O)C1CCCCC1 (stereo unspecified) | 4 | -9 | -2.5 | 2.6 | 14 | 1
COc1ccc(-c2csc(C3=C(O)CN(Cc4ccc(Cl)cc4)C3=N)n2)cc1OC | 4 | -8 | -0.15 | -0.28 | 3 | 21
O=C(NCCc1ccccc1)c1ccc(-c2ccccc2C(F)(F)F)o1 | · | · | -3.1 | · | · | ·
COC(=O)c1ccc(Cn2cc(Cl)cn2)cc1 | 4 | -6 | -0.14 | -0.38 | 2 | -17
CCOC(=O)c1cnc2c(Cl)c(Cl)ccc2c1N1CCN(C)CC1 | 2 | -9 | 2.2 | 0.47 | 12 | 2
CN(C)S(=O)(=O)c1ccc(C(=O)OCn2nnc3ccccc3c2=O)cc1 | 4 | -20 | 0.14 | · | 7 | -10
CC1(C)CC(NCc2ccc3c(c2)OCO3)CCO1 (stereo unspecified) | -1 | -6 | 0.031 | -0.72 | 4 | -7
CC(C)CNc1cc(N2CCCC2)ccc1[N+](=O)[O-] | 6 | -5 | -0.54 | -2.6 | 8 | 12
CCOC(=O)c1c(NC(=O)OC)sc2c1CCC2 | 0 | -5 | -0.6 | 0.19 | 17 | -23
Cc1ccc(C)c(S(=O)(=O)N2CCN(CC(=O)NC(=O)NCc3ccccc3)CC2)c1 | -2 | -11 | -4 | -1.1 | 8 | -11
O=C1c2ccccc2NC(c2cccc(Cl)c2)N1N=C1CCCCCC1 (stereo unspecified) | 5 | -12 | -3.9* | -0.37 | 11 | 1
CCCCc1ccc(S(=O)(=O)NCCc2ccncc2)cc1 | 0 | -13 | -3.6* | -0.01 | 13 | 14
CCN(CC)c1ccc(-c2nnc(SCC(=O)Nc3ccccc3C#N)n2-c2ccccc2)cc1 | 1 | -16 | -2.4 | -0.14 | 1 | -20
Cc1ccc(NC(=O)c2cc3c(s2)CCC3)cc1S(=O)(=O)N1CCOCC1 | 0 | -9 | 0.25 | -3.2* | 8 | -26
N#Cc1nc(Cc2ccccc2)oc1N1CCN(c2ccccc2)CC1 | 3 | -1 | -4.8* | -0.66 | 3 | 11
CCc1cc(C(=O)NNC(=S)Nc2cc(C)ccc2C)cs1 | 0 | -19 | -0.76 | 1.1 | -4 | -24
Nc1nncn1C(=O)c1cccs1 | 0 | 57* | -0.82 | -0.31 | 9 | -10
COc1ccccc1CN(Cc1nc2ccccc2c(=O)[nH]1)S(=O)(=O)c1ccc2ccccc2c1 | 4 | -12 | 1.2 | -3* | 12 | 2
CC1=C(C(=O)Nc2ccccc2)C(c2ccco2)C(C#N)=C(SCC(=O)Nc2cccc(C)c2C)N1 (stereo unspecified) | 1 | -11 | -5.4* | -0.45 | 10 | 2
CCOc1ccc(C2C=C(c3ccc(F)cc3)Nc3ncnn32)cc1 (stereo unspecified) | 1 | -14 | -0.72 | 1.2 | 57* | -17
SMILES | FAK blocker | PLK1 kinase inh | Cav32 inh | Pyk2 oligo antag | Rev-RRE block | PLK1 PBD inh
CCOC(=O)C1CCCN(S(=O)(=O)c2ccc(OC)c3ccccc23)C1 (stereo unspecified) | -1 | -2 | -4* | -1.8 | 11 | 19
CC(C)=C1C2CCC1C1C(=O)N(NC(=O)COc3ccc(Cl)c(C)c3)C(=O)C21 (stereo unspecified) | -1 | -8 | -5.3* | 0.41 | 13 | 13
O=c1[nH]c(=O)n(C2CCCCCC2)c(O)c1C=NCc1ccc(F)cc1 | 8 | -4 | -6.7* | -1.7 | 11 | 19
Cc1oc(-c2cccc(Cl)c2)nc1CN1CCC(C(=O)NCc2ccco2)CC1 | 4 | -13 | -4.3* | 0.36 | 6 | -5
Cc1ccc(NC(=O)c2ccccc2N(C)S(C)(=O)=O)cc1C | 1 | -4 | -0.21 | 0 | 6 | -12
Cn1c(Cn2nnc(-c3ccccc3)n2)nnc1SCc1ccccc1Cl | 3 | -1 | -2.5 | -0.72 | 13 | 18
COc1cccc(N2CC(C(=O)NC3CCCCC3)CC2=O)c1 (stereo unspecified) | · | · | 0.7 | -0.15 | · | ·
O=C(NCC1CCCO1)c1ccccc1 (stereo unspecified) | 0 | -7 | -0.42 | 0.1 | 7 | 12
COc1ccc(C(c2nnnn2Cc2ccccc2)N2CCN(c3ccccc3)CC2)cc1 (stereo unspecified) | · | · | -4.5* | -3.8* | · | ·
COc1cc(-c2c(C#N)c(N)nc3c2c(C)nn3-c2ccc(C)c(C)c2)cc(OC)c1OC | · | · | -4.8* | -3.4* | · | ·
COc1cccc(-n2c(SCC(=O)NCCc3ccccc3)nnc2-c2ccoc2C)c1 | · | · | -8* | -1.6 | · | ·
CCOc1ccc(/C(O)=C2/C(=O)C(=O)N(CCCn3ccnc3)C2c2cccs2)cc1Cl (stereo unspecified) | -6 | -18 | -0.035 | -0.52 | -1 | -5
CN1CC=C2C(C#N)=C(N)C(C#N)(C#N)[C@H](c3ccoc3)[C@H]2C1 | 3 | 16 | 0.64 | -0.18 | 42* | -32
Cc1cc(C)nc(N2CCCC(C(=O)Nc3nnc(C(C)C)s3)C2)n1 (stereo unspecified) | -2 | -28 | 1.2 | · | 7 | -3
CC(Oc1ccccc1)c1ccnn1S(=O)(=O)c1ccccc1 (stereo unspecified) | 0 | -7 | -6.4* | -0.71 | 8 | 5
Cc1cccc(C(=O)NNC(=O)C2CCCO2)c1 (stereo unspecified) | -6 | -3 | 0.078 | 0 | 8 | 2
O=C(Nc1c(-c2ccccc2)nc2sccn12)c1ccccc1 | · | · | 0.53 | -0.64 | · | ·
COc1cc2cc(C(c3nnnn3C3CCCC3)N3CCCCC3)c(=O)[nH]c2cc1OC (stereo unspecified) | 0 | -11 | 0.1 | 1.3 | 10 | -8
O=C1NC(c2ccccc2)C(C(=O)c2cccs2)C(O)(C(F)(F)F)N1 (stereo unspecified) | 2 | -10 | -0.92 | 1.9 | 6 | -19
